ChEMBL document CHEMBL4387702, “Design and synthesis novel di-carbonyl analogs of curcumin (DACs) act as potent anti-inflammatory agents against LPS-induced acute lung injury (ALI)” (Eur J Med Chem, 2019)
The source made the active and inactive calls. No cut-off for these calls is given here.

How the values were obtained:
Mus musculus = test: Antiinflammatory activity in C57BL/6 mouse model of LPS-induced acute lung injury assessed as reduction in lung wet/dry ratio at 10 mg/kg, ip administered daily for one week prior to LPS challenge and measured after 6 hrs; assay type: functional, organism-based
Procedure, shortened: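 C57BL/6 mice (eight per group) received 10 mg/kg i.p. daily for one week; vehicle was 0.9% saline. They were then challenged with intratracheal LPS at 5 mg/kg and sacrificed 6 h later. Endpoints were lung wet/dry weight ratio and total and neutrophil cell counts in BALF, reported as mean ± SEM, n = 6.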

[1] = Oral bioavailability in Sprague-Dawley rat at 50 mg/kg measured up to 24 hrs by LC-MS/MS analysis; assay type: ADME, organism-based; details: in vivo
Procedure, shortened: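 The rat oral and intravenous plasma profiles (n = 5, tail sampling to 24 h, UHPLC-MS/MS) were used. Oral bioavailability was calculated as F = (AUC p.o × Dose i.v)/(AUC i.v × Dose p.o).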

[2] = AUC (0 to infinity) in Sprague-Dawley rat at 50 mg/kg, po by UHPLC-MS/MS analysis; assay type: ADME, organism-based; parameters: dose 50 mg/kg, time infinity, route oral; details: in vivo
Procedure, shortened: (§1)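 Male Sprague-Dawley rats (250 ± 20 g) fasted overnight with free access to water, n = 5 per route. Intravenous dose was 5 mg/kg; the intragastric dose is printed as 20 mg/kg in the methods and 50 mg/kg in the table. Tail blood was taken at 0.083, 0.25, 0.5, 1, 2, 4, 6, 9, 12 and 24 h. Samples were centrifuged (12000 rpm, 10 min), deproteinized with 2 volumes of acetonitrile, re-centrifuged and quantified by UHPLC-MS/MS.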

[3] = AUC (0 to infinity) in Sprague-Dawley rat at 5 mg/kg, iv by UHPLC-MS/MS analysis; assay type: ADME, organism-based; parameters: dose 5 mg/kg, route intravenous, time infinity; details: in vivo; procedure, shortened: as §1
[4] = MRT (0 to infinity) in Sprague-Dawley rat at 5 mg/kg, iv by UHPLC-MS/MS analysis; assay type: ADME, organism-based; details: in vivo; procedure, shortened: as §1
[5] = Tmax in Sprague-Dawley rat at 50 mg/kg, po by UHPLC-MS/MS analysis; assay type: ADME, organism-based; details: in vivo
Procedure, shortened: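 Male SD rats (250 ± 20 g), fasted overnight with water ad libitum, dosed intravenously or intragastrically, n = 5. Tail blood taken at 0.083, 0.25, 0.5, 1, 2, 4, 6, 9, 12 and 24 h post-dose and centrifuged 12000 rpm, 10 min. Supernatant mixed with 2 volumes acetonitrile, vortexed and re-centrifuged. Drug measured by UHPLC-MS/MS; PK parameters derived from time-concentration data.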

[6] = Apparent volume of distribution during terminal phase in Sprague-Dawley rat at 50 mg/kg, po by UHPLC-MS/MS analysis; assay type: ADME, organism-based; details: in vivo; procedure, shortened: as §1
[7] = Apparent volume of distribution during terminal phase in Sprague-Dawley rat at 5 mg/kg, iv by UHPLC-MS/MS analysis; assay type: ADME, organism-based; details: in vivo; procedure, shortened: as §1
[8] = Cmax in Sprague-Dawley rat at 50 mg/kg, po by UHPLC-MS/MS analysis; assay type: ADME, organism-based; parameters: dose 50 mg/kg, route oral; details: in vivo; procedure, shortened: as §1
[9] = Cmax in Sprague-Dawley rat at 5 mg/kg, iv by UHPLC-MS/MS analysis; assay type: ADME, organism-based; parameters: dose 5 mg/kg, route intravenous; details: in vivo; procedure, shortened: as §1

SMILES	Activity (Mus musculus)	bioavailability [1]	AUC [2]	AUC [3]	MRT [4]	Tmax [5]	Vz/F [6]	Vz/F [7]	Cmax [8]	Cmax [9]
COc1cc(/C=C/C(=O)N2CCC/C(=C\c3cc(OC)c(OC)c(OC)c3)C2=O)ccc1O	Active	–	–	–	–	–	–	–	–	–
COc1cc(/C=C/C(=O)N2CCC/C(=C\c3cc(OC)c(OC)c(OC)c3)C2=O)ccc1OC(C)=O	–	26.6%	0.3256 µg·h/mL	0.1224 µg·h/mL	19.9 h	3.3 h	827.1 L/kg	59.5 L/kg	0.113 µg/mL	0.0164 µg/mL
